# *1 amine or outer side, *2 acyl side, *3 side chain or, on linkers, in order; H or OH if unused. Where a SMILES comes first, the peptide text is derived from it. Side-chain parts run from the residue outwards. [ ]: non-standard residue; d: D form. dPhe(4-NHCONH2) = NC(=O)Nc1ccc(C[C@@H](N)C(=O)O)cc1; Phe(4-NHCONH2) = NC(=O)Nc1ccc(C[C@H](N)C(=O)O)cc1; dPhe(4-NH2) = Nc1ccc(C[C@@H](N)C(=O)O)cc1; dPhe(4-Cl) = N[C@H](Cc1ccc(Cl)cc1)C(=O)O; Phe(4-NH2) = Nc1ccc(C[C@H](N)C(=O)O)cc1; d2Nal = N[C@H](Cc1ccc2ccccc2c1)C(=O)O; Lys(iPr) = CC(C)NCCCC[C@H](N)C(=O)O; d3Pal = N[C@H](Cc1cccnc1)C(=O)O; CO = O=C([*:1])[*:2]
# How the values were obtained:
# [1] = target: T1, Gonadotropin-releasing hormone receptor (Homo sapiens, UniProt P30968); assay: Antagonism of human GnHR receptor, determined in a reporter gene assay in HEK293 cells; assay type: functional, cell-based
# T1 sequence (P30968 whole entry): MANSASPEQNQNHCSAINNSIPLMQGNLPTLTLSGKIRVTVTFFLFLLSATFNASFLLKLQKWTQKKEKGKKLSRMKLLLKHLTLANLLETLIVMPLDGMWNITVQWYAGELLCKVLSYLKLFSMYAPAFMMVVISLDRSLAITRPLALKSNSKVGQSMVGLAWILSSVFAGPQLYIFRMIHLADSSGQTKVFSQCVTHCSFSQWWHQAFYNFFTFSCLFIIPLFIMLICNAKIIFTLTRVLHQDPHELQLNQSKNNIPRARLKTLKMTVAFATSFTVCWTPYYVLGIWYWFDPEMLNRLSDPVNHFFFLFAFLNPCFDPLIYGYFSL
# Summary of the method: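 HEK293 cells stably expressing cloned human GnRH receptor plus luciferase reporter under LH alpha subunit promoter, plated 24 h before assay. Compound in 1% DMSO added 10 min at 37 °C, then GnRH at 3 nM final; 5 h incubation, luciferase luminescence read. Six concentrations in duplicate; blank-subtracted cps as % of GnRH control; mean of two determinations.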
# Rattus norvegicus [2] = species: Rattus norvegicus; assay: Compound was tested for inhibition of Leutenizing hormone release at 96 hours (very long duration) in castrated male rat assay; assay type: functional; parameters: concentration or dose not given beside the values
# Summary of the method: (§1)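 Male Sprague-Dawley rats (180-200 g), castrated under ether 10 days earlier, 5 per group. 50 µg/rat given sc in 100 µL 40 mM phosphate buffer with 0.1% BSA and 0.6% DMSO; acyline run as internal standard. Tail blood taken predose and at 24, 48, 72, 96 (sometimes 120) h; plasma LH by RIA. Duration classed by >80% LH inhibition at each time.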
# [3] = target: T1, Gonadotropin-releasing hormone receptor; assay: Competitive antagonism of GnRH-induced response in the reporter gene assay; assay type: functional; details: read-out: pA2 (converted)
# Summary of the method: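 Same HEK293 human GnRH receptor luciferase reporter cells. Seven-point GnRH curve (10 µM to 10 pM final) run in duplicate without or with four to five increasing compound concentrations (10 min preincubation, 37 °C), then 5 h and luminescence. GnRH EC50 at each level by four-parameter logistic fit, giving pA2; mean of two determinations in duplicate.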
# Rattus norvegicus [4] = species: Rattus norvegicus; assay: Compound was tested for histamine release at a concentration of 100 ug/mL; assay type: functional
# Summary of the method: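 Sprague-Dawley rat peritoneal mast cells, Percoll-purified, in heparinized balanced salt solution with albumin, pH 7.2. Cells exposed to compound or vehicle for 2 min at 37 °C. Supernatant histamine measured spectrofluorometrically after o-phthalaldehyde derivatization; pellets lysed for retained histamine. Reported as % of total histamine released, corrected for spontaneous release in vehicle.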
# Rattus norvegicus [5] = species: Rattus norvegicus; assay: Compound was tested for inhibition of Leutenizing hormone release at 48 hours (intermediate duration) in castrated male rat assay; assay type: functional; parameters: concentration or dose not given beside the values; summary of the method: as §1
# Rattus norvegicus [6] = species: Rattus norvegicus; assay: Compound was tested for inhibition of Leutenizing hormone release at 72 hours (long duration) in castrated male rat assay; assay type: functional; parameters: concentration or dose not given beside the values; summary of the method: as §1
Structure (SMILES),IC50 [1] [nM],Inhibition (Rattus norvegicus [2]) [%],Kb [3] [nM],HR (Rattus norvegicus [4]) [%],Inhibition (Rattus norvegicus [5]) [%],Inhibition (Rattus norvegicus [6]) [%]
CC(=O)N[C@H](Cc1ccc2ccccc2c1)C(=O)N[C@H](Cc1ccc(Cl)cc1)C(=O)N[C@H](Cc1cccnc1)C(=O)N[C@@H](CO)C(=O)N[C@@H](Cc1ccc(NC(=O)[C@@H]2CC(=O)NC(=O)N2)cc1)C(=O)N[C@H](Cc1ccc(CNC(N)=O)cc1)C(=O)N[C@@H](CC(C)C)C(=O)N[C@@H](CCCCNC(C)C)C(=O)N1CCC[C@H]1C(=O)N[C@H](C)CO,7.8,>80,1,,,
CC(=O)Nc1ccc(C[C@@H](NC(=O)[C@H](Cc2ccc(NC(=O)[C@@H]3CC(=O)NC(=O)N3)cc2)NC(=O)[C@H](CO)NC(=O)[C@@H](Cc2cccnc2)NC(=O)[C@@H](Cc2ccc(Cl)cc2)NC(=O)[C@@H](Cc2ccc3ccccc3c2)NC(C)=O)C(=O)N[C@@H](CC(C)C)C(=O)N[C@@H](CCCCNC(C)C)C(=O)N2CCC[C@H]2C(=O)N[C@H](C)C(N)=O)cc1,4.3,>80,1.26,54,,
CC(=O)Nc1ccc(C[C@@H](NC(=O)[C@H](Cc2ccc(NC(=O)C(NC(N)=O)NC(N)=O)cc2)NC(=O)[C@H](CO)NC(=O)[C@@H](Cc2cccnc2)NC(=O)[C@@H](Cc2ccc(Cl)cc2)NC(=O)[C@@H](Cc2ccc3ccccc3c2)NC(C)=O)C(=O)N[C@@H](CC(C)C)C(=O)N[C@@H](CCCCNC(C)C)C(=O)N2CCC[C@H]2C(=O)N[C@H](C)C(N)=O)cc1,8.9,,,,>80,
CC(=O)Nc1ccc(C[C@@H](NC(=O)[C@H](Cc2ccc(NC(=O)[C@H]3CC(=O)NC(=O)N3)cc2)NC(=O)[C@H](CO)NC(=O)[C@@H](Cc2cccnc2)NC(=O)[C@@H](Cc2ccc(Cl)cc2)NC(=O)[C@@H](Cc2ccc3ccccc3c2)NC(C)=O)C(=O)N[C@@H](CC(C)C)C(=O)N[C@@H](CCCCNC(C)C)C(=O)N2CCC[C@H]2C(=O)N[C@H](C)C(N)=O)cc1,8.6,,1,,,>80
CC(=O)Nc1ccc(C[C@@H](NC(=O)[C@H](Cc2ccc(NC(=O)C[C@@H]3NC(=O)NC3=O)cc2)NC(=O)[C@H](CO)NC(=O)[C@@H](Cc2cccnc2)NC(=O)[C@@H](Cc2ccc(Cl)cc2)NC(=O)[C@@H](Cc2ccc3ccccc3c2)NC(C)=O)C(=O)N[C@@H](CC(C)C)C(=O)N[C@@H](CCCCNC(C)C)C(=O)N2CCC[C@H]2C(=O)N[C@H](C)C(N)=O)cc1,8.1,,,,>80,
CC(=O)Nc1ccc(C[C@@H](NC(=O)[C@H](Cc2ccc(NC(=O)[C@H]3CNC(=O)N3)cc2)NC(=O)[C@H](CO)NC(=O)[C@@H](Cc2cccnc2)NC(=O)[C@@H](Cc2ccc(Cl)cc2)NC(=O)[C@@H](Cc2ccc3ccccc3c2)NC(C)=O)C(=O)N[C@@H](CC(C)C)C(=O)N[C@@H](CCCCNC(C)C)C(=O)N2CCC[C@H]2C(=O)N[C@H](C)C(N)=O)cc1,10.8,,,,>80,
CC(=O)N[C@H](Cc1ccc2ccccc2c1)C(=O)N[C@H](Cc1ccc(Cl)cc1)C(=O)N[C@H](Cc1cccnc1)C(=O)N[C@@H](CO)C(=O)N[C@@H](Cc1ccc(NC(=O)[C@@H]2CC(=O)NC(=O)N2)cc1)C(=O)N[C@H](Cc1ccc(NC(N)=O)cc1)C(=O)N[C@@H](CC(C)C)C(=O)N[C@@H](CCCCNC(C)C)C(=O)N1CCC[C@H]1C(=O)N[C@H](C)C(N)=O [DEGARELIX],8.8,,0.631,,>80,
CNC(=O)Nc1ccc(C[C@H](NC(=O)[C@H](CO)NC(=O)[C@@H](Cc2cccnc2)NC(=O)[C@@H](Cc2ccc(Cl)cc2)NC(=O)[C@@H](Cc2ccc3ccccc3c2)NC(C)=O)C(=O)N[C@H](Cc2ccc(NC(=O)NC)cc2)C(=O)N[C@@H](CC(C)C)C(=O)N[C@@H](CCCCNC(C)C)C(=O)N2CCC[C@H]2C(=O)N[C@H](C)C(N)=O)cc1 (Ac-[d2Nal][dPhe(4-Cl)][d3Pal]S[Phe(4-NH2)]([CO-NHMe])[dPhe(4-NH2)]([CO-NHMe])L[Lys(iPr)]P[dA]-NH2),,,,,>80,
CC(=O)Nc1ccc(C[C@@H](NC(=O)[C@H](Cc2ccc(NC(=O)[C@@H]3CNC(=O)N3)cc2)NC(=O)[C@H](CO)NC(=O)[C@@H](Cc2cccnc2)NC(=O)[C@@H](Cc2ccc(Cl)cc2)NC(=O)[C@@H](Cc2ccc3ccccc3c2)NC(C)=O)C(=O)N[C@@H](CC(C)C)C(=O)N[C@@H](CCCCNC(C)C)C(=O)N2CCC[C@H]2C(=O)N[C@H](C)C(N)=O)cc1,9.1,,0.631,,,>80
CC(=O)N[C@H](Cc1ccc2ccccc2c1)C(=O)N[C@H](Cc1ccc(Cl)cc1)C(=O)N[C@H](Cc1cccnc1)C(=O)N[C@@H](CO)C(=O)N[C@@H](Cc1ccc(NC(=O)[C@@H]2CC(=O)NC(=O)N2)cc1)C(=O)N[C@H](Cc1ccc(NC(N)=O)cc1)C(=O)N[C@@H](CC(C)C)C(=O)N[C@@H](CCCCNC(C)C)C(=O)N1CCC[C@H]1C(=O)N[C@H](C)CO,,>80,,,,
CC(=O)NCc1ccc(C[C@@H](NC(=O)[C@H](Cc2ccc(NC(=O)[C@@H]3CC(=O)NC(=O)N3)cc2)NC(=O)[C@H](CO)NC(=O)[C@@H](Cc2cccnc2)NC(=O)[C@@H](Cc2ccc(Cl)cc2)NC(=O)[C@@H](Cc2ccc3ccccc3c2)NC(C)=O)C(=O)N[C@@H](CC(C)C)C(=O)N[C@@H](CCCCNC(C)C)C(=O)N2CCC[C@H]2C(=O)N[C@H](C)C(N)=O)cc1,,,,,,>80
CC(=O)Nc1ccc(C[C@H](NC(=O)[C@H](CO)NC(=O)[C@@H](Cc2cccnc2)NC(=O)[C@@H](Cc2ccc(Cl)cc2)NC(=O)[C@@H](Cc2ccc3ccccc3c2)NC(C)=O)C(=O)N[C@H](Cc2ccc(CNC(N)=O)cc2)C(=O)N[C@@H](CC(C)C)C(=O)N[C@@H](CCCCNC(C)C)C(=O)N2CCC[C@H]2C(=O)N[C@H](C)C(N)=O)cc1,,,,,>80,
CCNC(=O)[C@@H]1CCCN1C(=O)[C@H](CCCCNC(C)C)NC(=O)[C@H](CC(C)C)NC(=O)[C@@H](Cc1ccc(CNC(N)=O)cc1)NC(=O)[C@H](Cc1ccc(NC(=O)[C@@H]2CC(=O)NC(=O)N2)cc1)NC(=O)[C@H](CO)NC(=O)[C@@H](Cc1cccnc1)NC(=O)[C@@H](Cc1ccc(Cl)cc1)NC(=O)[C@@H](Cc1ccc2ccccc2c1)NC(C)=O,,,,,>80,
CC(=O)Nc1ccc(C[C@@H](NC(=O)[C@H](Cc2ccc(NC(N)=O)cc2)NC(=O)[C@H](CO)NC(=O)[C@@H](Cc2cccnc2)NC(=O)[C@@H](Cc2ccc(Cl)cc2)NC(=O)[C@@H](Cc2ccc3ccccc3c2)NC(C)=O)C(=O)N[C@@H](CC(C)C)C(=O)N[C@@H](CCCCNC(C)C)C(=O)N2CCC[C@H]2C(=O)N[C@H](C)C(N)=O)cc1 (Ac-[d2Nal][dPhe(4-Cl)][d3Pal]S[Phe(4-NHCONH2)][dPhe(4-NH2)](Ac)L[Lys(iPr)]P[dA]-NH2),7.2,,,,>80,
CC(=O)N[C@H](Cc1ccc2ccccc2c1)C(=O)N[C@H](Cc1ccc(Cl)cc1)C(=O)N[C@H](Cc1cccnc1)C(=O)N[C@@H](CO)C(=O)N[C@@H](Cc1ccc(NC(=O)[C@@H]2CC(=O)NC(=O)N2)cc1)C(=O)N[C@H](CCCNC(N)=O)C(=O)N[C@@H](CC(C)C)C(=O)N[C@@H](CCCCNC(C)C)C(=O)N1CCC[C@H]1C(=O)N[C@H](C)C(N)=O,,,,,,>80
CC(=O)Nc1ccc(C[C@H](NC(=O)[C@H](CO)NC(=O)[C@@H](Cc2cccnc2)NC(=O)[C@@H](Cc2ccc(Cl)cc2)NC(=O)[C@@H](Cc2ccc3ccccc3c2)NC(C)=O)C(=O)N[C@H](Cc2ccc(NC(N)=O)cc2)C(=O)N[C@@H](CC(C)C)C(=O)N[C@@H](CCCCNC(C)C)C(=O)N2CCC[C@H]2C(=O)N[C@H](C)C(N)=O)cc1 (Ac-[d2Nal][dPhe(4-Cl)][d3Pal]S[Phe(4-NH2)](Ac)[dPhe(4-NHCONH2)]L[Lys(iPr)]P[dA]-NH2),6.1,,0.501,,,>80
CC(=O)N[C@H](Cc1ccc2ccccc2c1)C(=O)N[C@H](Cc1ccc(Cl)cc1)C(=O)N[C@H](Cc1cccnc1)C(=O)N[C@@H](CO)C(=O)N[C@@H](Cc1ccc(NC(=O)[C@@H]2CC(=O)NC(=O)N2)cc1)C(=O)N[C@H](Cc1ccc(CNC(N)=O)cc1)C(=O)N[C@@H](CC(C)C)C(=O)N[C@@H](CCCCNC(C)C)C(=O)N1CCC[C@H]1C(=O)N[C@@H](C)CO,5.5,>80,0.631,,,
